TRPC4 inh – blocks the mouse TRPC4 cation channel; HEK293 TRPC4beta/mu-opioid, DAMGO-evoked Fluo4 calcium flux; stronger effect = lower value; B-score at 10 µM; hit rate 0.39% among 300,000; Q9QUQ5;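 active means B-score over 3 SD under the library average, no early fluorescence shift, positive overall ratio signal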
Target sequence (Q9QUQ5 whole entry, looked up): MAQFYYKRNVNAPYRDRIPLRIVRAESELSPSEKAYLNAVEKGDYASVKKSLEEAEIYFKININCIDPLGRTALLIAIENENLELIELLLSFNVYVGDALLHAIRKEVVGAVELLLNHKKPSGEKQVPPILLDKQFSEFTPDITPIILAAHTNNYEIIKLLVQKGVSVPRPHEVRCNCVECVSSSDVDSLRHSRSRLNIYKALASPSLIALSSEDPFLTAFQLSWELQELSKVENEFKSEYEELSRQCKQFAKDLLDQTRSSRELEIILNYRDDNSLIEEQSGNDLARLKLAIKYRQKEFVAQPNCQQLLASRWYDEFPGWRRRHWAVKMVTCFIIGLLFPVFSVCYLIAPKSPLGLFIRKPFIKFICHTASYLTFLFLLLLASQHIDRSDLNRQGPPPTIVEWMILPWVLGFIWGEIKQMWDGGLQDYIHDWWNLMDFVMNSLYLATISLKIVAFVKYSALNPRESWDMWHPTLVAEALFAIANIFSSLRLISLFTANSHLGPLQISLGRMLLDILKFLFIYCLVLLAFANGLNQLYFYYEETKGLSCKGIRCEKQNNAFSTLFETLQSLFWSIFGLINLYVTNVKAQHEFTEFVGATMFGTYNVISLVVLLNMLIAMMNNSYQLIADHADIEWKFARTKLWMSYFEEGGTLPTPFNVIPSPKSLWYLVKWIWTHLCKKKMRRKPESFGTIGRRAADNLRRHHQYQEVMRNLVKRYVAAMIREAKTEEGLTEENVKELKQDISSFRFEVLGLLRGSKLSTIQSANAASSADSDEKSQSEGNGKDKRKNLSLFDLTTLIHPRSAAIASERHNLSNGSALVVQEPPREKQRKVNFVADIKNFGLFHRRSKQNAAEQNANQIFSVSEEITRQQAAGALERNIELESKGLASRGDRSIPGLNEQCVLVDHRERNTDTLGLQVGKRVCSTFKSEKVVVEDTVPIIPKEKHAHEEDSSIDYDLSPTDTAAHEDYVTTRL
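Assay system: TRPC4beta/mu-opioid receptor HEK293 cell line; compound dosing: single concentration per test compound; detection: Fluo4 Ca2+ flux fluorescence; evaluation: per-well B score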
TRPC6 inhibitor – mouse TRPC6 channel inhibition. B-score at 10 µM. hit rate 1.1% among 310,000. Q61143. HEK293-TRPC6, membrane potential dye, ACh-evoked depolarization; stronger effect = lower value;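 active means B-score under library mean minus 3 SD, initial fluorescence not abnormally high, positive integrated signal ratio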;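 further: B-score derived from integrated fluorescence ratio over the kinetic read; more negative B-score means stronger inhibition of depolarization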
TRPC6 act – activates the mouse TRPC6 cation channel; Q61143; B-score at 10 µM; HEK293-TRPC6 membrane potential dye fluorescence; stronger effect = higher value; hit rate 0.13% among 310,000;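 active means B-score of the integrated fluorescence ratio above library mean plus 3 SD, and starting fluorescence ratio within library mean plus 5 SD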;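 further: higher score means more depolarization so channel activation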
TRPC4 potent – allosterically enhances the mouse TRPC4 cation channel; Q9QUQ5; HEK293 TRPC4beta/mu-opioid, DAMGO EC20, Fluo-4 Ca2+ flux; stronger effect = higher value; B-score at 10 µM; hit rate 0.42% among 310,000;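 active means B-score of calcium response area above 5 SD of library B-scores, with initial fluorescence ratio within 5 SD of library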
TRPC4 agonist – TRPC4 (mouse) channel activation; hit rate 0.49% among 310,000; Q9QUQ5; B-score at 10 µM; HEK293 TRPC4beta/mu-opioid, Fluo4 calcium fluorescence; stronger effect = higher value;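 active means B-score above 5 SD of library B-scores, and initial fluorescence ratio not above library mean plus 5 SD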;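 further: positive B-score marks a calcium rise read as TRPC4 activation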
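Assay system: HEK293 stable line with TRPC4beta plus mu-opioid receptor; schedule: 45 min room-temperature Fluo4 loading, 110 s read; technique: kinetic Fluo4 calcium fluorescence; evaluation: integrated baseline-normalised fluorescence ratio, converted to per-well B score; controls: buffer (low) and maximal DAMGO (high)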
HEK293 TRPC6 ctr – counter-screen for TRPC6 modulators: effect in parental HEK293 cells | shares compounds with TRPC6 inhibitor | membrane potential dye fluorescence | membrane potential signal change, % at 10 µM | hit rate 51% among 2,400;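 active means membrane potential signal moves up or down beyond 5 SD from buffer-only wells, on both duplicate plates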
HEK293 MPD ctr 2 – second check of TRPC6 modulator effects in parental HEK293 cells. shares compounds with TRPC6 inhibitor. membrane potential dye fluorescence; after compound, maximal acetylcholine stimulation. inhibition, % at 10 µM. hit rate 14% among 2,400. AID 488926;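 active means membrane potential signal drops by more than 5 SD from the mean control signal, in both duplicate plates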
TRPC4/MOR mod – mouse TRPC4 off-target activity of TRPC6 modulators; shares compounds with TRPC6 inhibitor; HEK293 TRPC4/mu-opioid, membrane potential fluorescence; percent change from control (negative = decrease, positive = increase), % at 10 µM; hit rate 69% among 2,400; AID 488927;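 active means membrane potential signal moved up or down beyond 5 SD of buffer control wells, in both duplicate plates, actives on both sides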
TRPC4/MOR inh 2 – second check of whether TRPC6 modulators also affect mouse TRPC4; shares compounds with TRPC6 inhibitor; HEK293 TRPC4/mu-opioid, membrane potential dye fluorescence; stimulated with maximal-effect DAMGO; inhibition, % at 10 µM; hit rate 55% among 2,400;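 active means drop in membrane potential signal beyond 5 SD of the control wells in both duplicate plates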;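 further: TRPC4 counter screen for TRPC6 hits run under conditions tuned for TRPC6 not TRPC4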
TRPC6 inh conf – mouse TRPC6 inhibitor confirmation | HEK293-TRPC6, membrane potential dye, ACh-evoked depolarization | shares compounds with TRPC6 inhibitor | inhibition, % at 10 µM | hit rate 43% among 3,300;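 active means fluorescence ratio falls more than 5 SD below the full-stimulation control mean, in both duplicate runs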;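 further: integrated fluorescence ratio of peak minus minimum over baseline after agonist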
TRPC6 act confirm – mouse TRPC6 activator confirmation. HEK293-TRPC6 membrane potential dye fluorescence, FDSS. hit rate 11% among 2,800. activation, % at 10 µM. shares compounds with TRPC6 inhibitor. AID 488961;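 active means ratio signal rise beyond 5 SD above unstimulated control wells' mean, seen in both duplicate runs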
Of the large screens only hits and unclear results are named; the others gave an inactive call (follow-up assays come after a bar, where shown). A selection: hits, their analogues and other compounds. The true share with any hit is near 2.3%.

Cc1cc(N2CCOCC2)c2c(N)cc(C)c(C)c2n1	TRPC6 inhibitor -11 | HEK293 TRPC6 ctr -357% | HEK293 MPD ctr 2 87% | TRPC4/MOR mod -54% | TRPC4/MOR inh 2 54% | TRPC6 inh conf 58% | TRPC6 act confirm inactive
COCc1ccc(CN2CCCC(CO)(Cc3ccccc3C)C2)o1 (stereo not given)	none
CCOc1ccccc1CN1CCNC(=O)C1CC(=O)N(C)CCC1CCOCC1 (stereo not given)	none
CC1CCCCC12NC(=O)N(CC(=O)NCCc1ccccn1)C2=O (stereo not given)	none
Cc1cc([N+](=O)[O-])ccc1NC(=O)CSc1nncn1-c1ccccn1	TRPC6 inhibitor -5.8 | HEK293 TRPC6 ctr inactive | HEK293 MPD ctr 2 inactive | TRPC4/MOR mod inactive | TRPC4/MOR inh 2 inactive | TRPC6 inh conf inactive | TRPC6 act confirm inactive
Cc1cc(C)n(-c2nc(SCCN(C)C)c3c4c(sc3n2)CCCC4)n1	TRPC6 inhibitor -6.1, TRPC4 agonist 95 | HEK293 TRPC6 ctr inactive | HEK293 MPD ctr 2 inactive | TRPC4/MOR mod inactive | TRPC4/MOR inh 2 72% | TRPC6 inh conf 46% | TRPC6 act confirm inactive
Cc1ccc(SCc2cc(=O)n3ccsc3n2)c(C)c1	none
CCCOCC(O)CCc1n[nH]c(=S)n1-c1ccccc1 (stereo not given)	none
CC(=O)N1CCN(C2=Nc3cccc4cccc2c34)CC1	TRPC6 inhibitor -8.14 | HEK293 TRPC6 ctr -226.5% | HEK293 MPD ctr 2 inactive | TRPC4/MOR mod -97.0% | TRPC4/MOR inh 2 48.0% | TRPC6 inh conf 57.0% | TRPC6 act confirm inactive
CCOC(=O)c1c(NC(=O)CSc2ncccn2)sc2c1CCN(Cc1ccccc1)C2	TRPC6 inhibitor -5.5 | HEK293 TRPC6 ctr inactive | HEK293 MPD ctr 2 inactive | TRPC4/MOR mod -20% | TRPC4/MOR inh 2 35% | TRPC6 inh conf inactive | TRPC6 act confirm inactive
CCOc1cccc2sc(N(CCN(CC)CC)C(=O)c3cccc([N+](=O)[O-])c3)nc12	TRPC6 inhibitor -5 | HEK293 TRPC6 ctr inactive | HEK293 MPD ctr 2 inactive | TRPC4/MOR mod -10% | TRPC4/MOR inh 2 62% | TRPC6 inh conf inactive
Cn1ccnc1C1CCCCN1Cc1nc(Cc2ccccc2F)no1 (stereo not given)	TRPC6 inhibitor -5.5 | HEK293 TRPC6 ctr inactive | HEK293 MPD ctr 2 inactive | TRPC4/MOR mod inactive | TRPC4/MOR inh 2 inactive | TRPC6 inh conf 67% | TRPC6 act confirm inactive
C/C(=N\NC1=NCCN1)c1ccc(N)c([N+](=O)[O-])c1	TRPC6 inhibitor -6 | HEK293 TRPC6 ctr inactive | HEK293 MPD ctr 2 108% | TRPC4/MOR mod inactive | TRPC4/MOR inh 2 32% | TRPC6 inh conf 48% | TRPC6 act confirm inactive
Cc1cc(Nc2cccc([N+](=O)[O-])c2)c2ccccc2n1	TRPC6 inhibitor -8.08 | HEK293 TRPC6 ctr -164.5% | HEK293 MPD ctr 2 inactive | TRPC4/MOR mod -33.5% | TRPC4/MOR inh 2 52.0% | TRPC6 inh conf 45.5% | TRPC6 act confirm inactive
c1ccc(COc2cccc(CNCc3ccccn3)c2)cc1	none
Cc1cc(Nc2ccc([N+](=O)[O-])cc2)c2ccccc2n1	none
CCOC(=O)c1c(-c2cccc([N+](=O)[O-])c2)csc1N	none
Cc1cc(N2CCN(C)CC2)nc2ccc(NC(=S)NCCC(C)C)cc12	TRPC6 inhibitor -6.2 | HEK293 TRPC6 ctr -110% | HEK293 MPD ctr 2 inactive | TRPC4/MOR mod -27% | TRPC4/MOR inh 2 72% | TRPC6 inh conf 56% | TRPC6 act confirm inactive
